Source: ChEMBL document CHEMBL2169772, “Discovery of (2S)-1-[4-(2-{6-amino-8-[(6-bromo-1,3-benzodioxol-5-yl)sulfanyl]-9H-purin-9-yl}ethyl)piperidin-1-yl]-2-hydroxypropan-1-one (MPC-3100), a purine-based Hsp90 inhibitor” (J Med Chem, 2012)
Active and inactive are the calls of the source. No cut-off for these calls is given here.

Key:
Mus musculus [1] = test: Inhibition of HSP90 in human NCI-N87 cells xenografted nude mouse liver assessed as induction of HSP70 mRNA expression at 50 to 200 mg/kg, po qd for 22 days; format: functional, organism-based
Heat shock protein HSP90 [2] = target: T1, Heat shock protein HSP90 (Homo sapiens, UniProt P07900+P08238); test: Inhibition of human HSP90 in DU145 cells assessed as induction of HSP70 incubated for 24 hrs by Western blot method; format: cell-based; settings: DU-145
In short: (§1)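 Cells exposed to a range of concentrations for 24 h. Lysates analyzed by Western blot with Her2-, Hsp70- and Akt-specific antibodies.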

[3] = Oral bioavailability in Swiss nude mouse at 100 mg/kg administered using captisol and phosphate buffer system formulation by LC-ESI-MS/MS method; settings: in vivo
Heat shock protein HSP90 [4] = target: T1, Heat shock protein HSP90; test: Inhibition of human HSP90 in NCI-N87 cells assessed as degradation of Her2 incubated for 24 hrs by Western blot method; format: cell-based; in short: as §1
LNCaP = test: Cytotoxicity against human LNCAP cells assessed as inhibition of tumor growth incubated for 72 hrs by luminometry; format: functional, cell-based
In short: (§2)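 Cells seeded at 5000 per well in DMEM with 10% serum and left overnight. Compound added from DMSO dilutions (0.4% DMSO final) for 72 h. After 5 min at room temperature, ATPLite two-step lysis and substrate added, 5 min incubation, then luminescence read. Values are the mean of at least two experiments.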

Heat shock protein HSP90 [5] = target: T1, Heat shock protein HSP90; test: Inhibition of human HSP90 in DU145 cells assessed as degradation of Her2 incubated for 24 hrs by Western blot method; format: cell-based; in short: as §1
DU-145 = test: Cytotoxicity against human DU145 cells assessed as inhibition of tumor growth incubated for 72 hrs by luminometry; format: functional, cell-based; settings: DU-145, 72 h; in short: as §2
[6] = Oral bioavailability in Swiss nude mouse at 10 mg/kg by LC-ESI-MS/MS method; format: ADME, organism-based; settings: in vivo
In short: (§3)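 Mice dosed by oral gavage, vehicle DMA/PEG300/EtOH/H2O (3/40/12/45, v/v/v/v). Blood drawn by cardiac puncture into EDTA plasma. Three or five animals per time point. Plasma precipitated with acetonitrile plus internal standard. Quantified by LC-ESI-MS/MS against a 10–10 000 ng/mL standard curve with QC samples. Noncompartmental analysis.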

Heat shock protein HSP90 [7] = target: T1, Heat shock protein HSP90; test: Inhibition of human HSP90 using BODIPY labelled geldanamycin as substrate by fluorescence polarization assay; format: protein assay
Mus musculus [8] = test: Hepatic clearance in Swiss nude mouse at 2.5 mg/kg, iv by LC-ESI-MS/MS method; format: ADME, organism-based, Liver; design: dose 2.5 mg/kg, route intravenous; settings: in vivo
In short: (§4)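 Intravenous dose in mice, vehicle DMA/PEG300/EtOH/H2O 3/40/12/45. Sampling at 5, 15, 30, 60, 120, 240, 480 and 720 min, three or five animals per time point. Cardiac-puncture EDTA plasma. Acetonitrile protein precipitation with internal standard, then LC-ESI-MS/MS (10–10 000 ng/mL curve). Parameters by noncompartmental fit.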

[9] = AUC in Swiss nude mouse at 10 mg/kg, po by LC-ESI-MS/MS method; format: ADME, organism-based; design: dose 10 mg/kg, route oral; settings: plasma; in short: as §3
[10] = Cytotoxicity against human NCI-ADR-RES cells overexpressing P-gp 1 assessed as inhibition of tumor growth incubated for 72 hrs by luminometry; format: functional, cell-based; in short: as §2
[11] = AUC in Swiss nude mouse at 2.5 mg/kg, iv by LC-ESI-MS/MS method; format: ADME, organism-based; design: dose 2.5 mg/kg, route intravenous; settings: plasma; in short: as §4
[12] = Metabolic stability in human liver microsomes assessed as percent of residual drug in presence of NADPH incubated for 40 mins by LC-ESI-MS/MS method; format: ADME, Microsome; settings: liver microsomes, read-out: Stability
In short: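 Test article incubated in duplicate with human liver microsomes (0.5 mg/mL protein) in 100 mM potassium phosphate pH 7.4. Started with 1 mM NADPH. Stopped with acetonitrile at 0, 10, 20 and 40 min. LC-MS/MS peak area at 40 min reported as percent of 0 min. No-NADPH control incubated for 40 min.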

[13] = Cmax in Swiss nude mouse at 10 mg/kg, po by LC-ESI-MS/MS method; format: ADME, organism-based; design: dose 10 mg/kg, route oral; settings: in vivo; in short: as §3
Heat shock protein HSP90 [14] = target: T1, Heat shock protein HSP90; test: Inhibition of human HSP90 in HCT116 cells assessed as degradation of Her2 incubated for 24 hrs by Western blot method; format: cell-based; in short: as §1
NCI-N87 = test: Antitumor activity against human NCI-N87 cells xenografted in nude mouse assessed as tumor growth inhibition at 50 mg/kg, po qd for 22 days measured twice a week; format: functional; settings: NCI-N87, 528 h, read-out: TGI
In short: (§5)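 Female nude mice (Crl:NU-Fox1nu) implanted subcutaneously in the right flank with 5 million NCI-N87 cells. At median tumor volume of roughly >100 mm3, randomized to 5 cohorts of 10. Dosed orally once daily for 22 days with vehicle (40% w/w Captisol) or 50, 75, 125 or 200 mg/kg. Tumor size and body weight measured at least twice weekly.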

[15] = Volume of distribution in Swiss nude mouse at 2.5 mg/kg, iv by LC-ESI-MS/MS method; format: ADME, organism-based; design: dose 2.5 mg/kg, route intravenous; settings: in vivo; in short: as §4
[16] = Lipophilicity, log P of the compound; format: physicochemical; settings: octanol/water
MV4-11 = test: Cytotoxicity against human MV4-11 cells assessed as inhibition of tumor growth incubated for 72 hrs by luminometry; format: functional, cell-based; settings: MV4-11, 72 h; in short: as §2
Mus musculus [17] = test: Toxicity in nude mouse xenografted with human NCI-N87 cells assessed as effect on body weight at 50 mg/kg, po qd for 22 days measured twice a week; format: organism-based; design: dose 50 mg/kg, route oral; settings: in vivo, 528 h; in short: as §5

C[C@H](O)C(=O)N1CCC(CCn2c(Sc3cc4c(cc3Br)OCO4)nc3c(N)ncnc32)CC1
inhibition (Mus musculus [1]): Active
inhibition (Heat shock protein HSP90 [2]): Dose-dependent effect
bioavailability [3]: > 50%
IC50 (Heat shock protein HSP90 [4]): 100 nM
inhibition (Heat shock protein HSP90 [4]): Dose-dependent effect
IC50 (LNCaP): 510 nM
inhibition (Heat shock protein HSP90 [5]; DU-145): Dose-dependent effect
IC50 (Heat shock protein HSP90 [5]; du-145): 100 nM
IC50 (DU-145): 530 nM
bioavailability [6]: 38%
IC50 (Heat shock protein HSP90 [7]): 140 nM
CLH (Mus musculus [8]): 19.78 mL/min/kg
AUC [9]: 3210 ng·h/mL
IC50 [10]: 4300 nM
AUC [11]: 2110 ng·h/mL
remaining at 40 min [12]: 42%
Cmax [13]: 2800 ng/mL
inhibition (Heat shock protein HSP90 [14]; HCT-116): Dose-dependent effect
IC50 (Heat shock protein HSP90 [14]; hct-116): 100 nM
inhibition in vivo at 50 mg/kg (NCI-N87): 37%
Vd [15]: 2.44 L/kg
logP [16]: 3.32
IC50 (MV4-11): 250 nM
Activity (Mus musculus [17]): Non-toxic
